From ChEMBL document CHEMBL2401612, “Design, synthesis and characterization of peptidomimetic conjugate of BODIPY targeting HER2 protein extracellular domain” (Eur J Med Chem, 2013) come the findings set out here.

Calls of active or inactive are those of the source. The rule behind the calls is not given here.

Data set [1] has as its target Receptor tyrosine-protein kinase erbB-2 (Homo sapiens) (UniProt P04626). Briefly: Binding affinity to HER2 extracellular domain in human SKBR3 cells assessed as inhibition of EGFR binding. Conditions: SK-BR-3. It counts as cell-based.
The target is the same in data set [2]. In words: Binding affinity to HER2 extracellular domain in human SKBR3 cells assessed as inhibition of HER3 binding at 0.5 uM after 24 hrs by confocal microscopy-based proximity ligation assay. It counts as cell-based. Conditions: SK-BR-3. The procedure, abridged: (§1)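 SKBR-3 cells seeded at 5 × 10^4 per chamber well and grown 24 h at 37 °C, then treated 24 h. Cells fixed in ice-cold methanol at −20 °C and blocked in 5% BSA 1 h. Primary antibodies anti-HER2 (rabbit) and anti-HER3 (mouse), each 1:400, applied overnight at 4 °C. Duolink PLA probes, ligation and amplification at 37 °C, then confocal imaging of red heterodimer spots.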

Data set [3] has the same target. In words: Inhibition of HER2 kinase domain phosphorylation in human BT474 cells at 0.4 uM by Western blot analysis. Type of data set: cell-based. Conditions: BT-474, TDE = time-dependent effect. The procedure, abridged:
(§2)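 BT-474 cells (RPMI-1640) and SKBR-3 cells (McCoy's), each with 10% FBS and insulin, plated in triplicate flasks and treated after 24 h with 0.4 μM compound or left untreated at 37 °C, 5% CO2. Lysates made with protease and phosphatase inhibitors; 40 μg protein run on 10% SDS-PAGE. Blots probed with p-HER2 antibody (1:3000, 15 h, 4 °C), detected by ECL; total HER2 blotted with an anti-ECD antibody.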

Data set [4] has the same target. In words: Inhibition of HER2 kinase domain phosphorylation in human SKBR3 cells at 0.4 uM by Western blot analysis. Type of data set: cell-based. Conditions: SK-BR-3, TDE = time-dependent effect. The method in brief:
as §2
Background: In western blotting, separated proteins are transferred to a membrane and probed.

Data set [5] has the same target. Briefly: Binding affinity to HER2 extracellular domain in human SKBR3 cells assessed as inhibition of HER3 binding at 0.8 uM after 24 hrs by confocal microscopy-based proximity ligation assay. It counts as cell-based. Conditions: SK-BR-3. The method in brief:
as §1

For data set [6] the target is unchanged. Briefly: Inhibition of HER2 kinase domain phosphorylation in human BT474 cells at 0.4 uM after 18 hrs by Western blot analysis. It counts as cell-based. Conditions: BT-474. The method in brief: as §2
For data set [7] the target is unchanged. Briefly: Inhibition of HER2 kinase domain phosphorylation in human SKBR3 cells at 0.4 uM after 18 hrs by Western blot analysis. It counts as cell-based. Conditions: SK-BR-3. The method in brief: as §2
The test system of data set [8] is SK-BR-3. In words: Cellular uptake in human SKBR3 cells overexpressing HER2 at 1 to 10 uM by fluorescence plate reader analysis. Conditions: sk-br-3, 10 µM, TDE = time-dependent effect. Type of data set: ADME, cell-based. The procedure, abridged: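 Fluorescent BODIPY conjugate diluted in McCoy's medium to 1 and 10 μM and added to SKBR-3 cells (10,000/well, grown 24 h) at 37 °C. At 0, 12, 24, 36, 48 and 72 h, medium removed and cells washed twice with PBS. Cell-associated fluorescence read on a plate reader at 490/530 nm excitation/emission.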

Data set [9] has as its system SK-BR-3. In words: Cellular uptake in human SKBR3 cells overexpressing HER2 at 0.4 uM after 48 hrs by lyso tracking-based confocal microscopic analysis. Type of data set: ADME, cell-based. Conditions: sk-br-3, 48 h. The procedure, abridged:
(§3)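 SKBR-3 cells in chamber wells given 0.4 μM BODIPY conjugate at 37 °C for 24 or 48 h, PBS-washed and fixed in ice-cold methanol at −20 °C for 5 min. Membrane tracker (5 min) or Lyso tracker (30 min) in serum-free medium added at 37 °C. Mounted slides imaged by confocal microscopy at 40X under oil with argon and HeNe lasers to assess co-localization.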

Data set [10] is described as follows: Cellular uptake in human SKBR3 cells plasma membrane overexpressing HER2 at 0.4 uM after 24 hrs by membrane tracking-based confocal microscopic analysis. It counts as ADME, cell-based. Conditions: sk-br-3, 24 h. The procedure, abridged:
as §3

Receptor tyrosine-protein kinase erbB-2 (Homo sapiens), sequence (P04626 whole entry, the tested form may be a part): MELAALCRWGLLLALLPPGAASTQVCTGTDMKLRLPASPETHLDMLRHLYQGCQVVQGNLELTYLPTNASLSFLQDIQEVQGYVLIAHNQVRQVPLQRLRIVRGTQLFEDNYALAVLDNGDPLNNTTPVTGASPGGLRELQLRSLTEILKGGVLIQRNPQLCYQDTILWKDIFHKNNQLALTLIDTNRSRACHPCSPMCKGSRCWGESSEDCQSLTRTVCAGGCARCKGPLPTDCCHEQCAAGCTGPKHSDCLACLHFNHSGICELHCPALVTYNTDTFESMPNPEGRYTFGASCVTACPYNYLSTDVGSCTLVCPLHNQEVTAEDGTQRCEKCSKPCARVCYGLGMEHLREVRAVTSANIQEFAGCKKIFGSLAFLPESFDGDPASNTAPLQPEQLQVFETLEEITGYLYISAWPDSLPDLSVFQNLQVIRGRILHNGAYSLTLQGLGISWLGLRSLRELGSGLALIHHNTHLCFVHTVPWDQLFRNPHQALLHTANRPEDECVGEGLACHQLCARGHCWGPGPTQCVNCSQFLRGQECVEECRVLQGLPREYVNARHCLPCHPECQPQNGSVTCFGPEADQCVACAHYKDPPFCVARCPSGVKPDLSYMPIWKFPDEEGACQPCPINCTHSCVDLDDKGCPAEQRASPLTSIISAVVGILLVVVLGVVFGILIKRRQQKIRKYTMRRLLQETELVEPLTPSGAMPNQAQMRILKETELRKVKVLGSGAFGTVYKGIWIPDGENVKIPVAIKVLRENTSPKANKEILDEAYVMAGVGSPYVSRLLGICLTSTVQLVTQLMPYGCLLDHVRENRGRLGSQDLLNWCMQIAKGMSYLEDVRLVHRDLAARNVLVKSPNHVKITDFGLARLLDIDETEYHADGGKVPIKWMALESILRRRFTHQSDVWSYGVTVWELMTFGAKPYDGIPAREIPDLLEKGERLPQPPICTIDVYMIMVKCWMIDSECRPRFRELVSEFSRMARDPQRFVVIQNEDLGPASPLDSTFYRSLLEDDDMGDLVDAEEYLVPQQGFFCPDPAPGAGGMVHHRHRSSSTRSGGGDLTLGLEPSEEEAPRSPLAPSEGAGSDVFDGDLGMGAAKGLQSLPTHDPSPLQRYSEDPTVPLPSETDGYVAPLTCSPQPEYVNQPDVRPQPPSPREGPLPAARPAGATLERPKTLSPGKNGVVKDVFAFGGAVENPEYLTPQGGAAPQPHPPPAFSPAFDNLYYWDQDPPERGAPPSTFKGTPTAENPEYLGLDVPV

`N=C(N)NCCC[C@H](N)C(=O)NC(CC(=O)N[C@@H](Cc1ccccc1)C(=O)O)c1cccc2ccccc12` (stereo not given in full): the inhibition result in data set [1], in data set [5], in data set [6] and in data set [7] was “Active” each time. Also, in data set [2], the inhibition result is “inactive”. Also, the inhibition result in data set [3] and in data set [4] was “tde” each time.

Consider `Cc1cc(C)n2c1C=C1C=CC(CCCCC(=O)N[C@@H](CCCNC(=N)N)C(=O)NC(CC(=O)N[C@@H](Cc3ccccc3)C(=O)O)c3cccc4ccccc34)=[N+]1[B-]2(F)F` (stereo not given in full), for which the values for the Drug uptake entry (in the data set with SK-BR-3 [8]; with SK-BR-3 [9]; in data set [10]) were “tde”, “Active” and “Active”, respectively.
